From PubChem
A selection: hits, their analogues and other compounds. The true share with any hit is near 3.4%.
PKD1 kinase inh = inhibitors of human PKD1 kinase. actives 0.056% (n = 200,000). AID 797. inhibition, % (no concentration beside the values). PKD1 kinase fluorescence polarization assay; in the data active means inhibition above about 50%
Redox H2O2 prof = compounds producing H2O2 with reducing agent – biochemical, NIH compound library profiling, artefact control for MLSCN library redox annotation, primary screen; DTT-dependent redox cycling H2O2, phenol red/HRP absorbance; 100% = 100 µM peroxide control, 0% = buffer; activation, % at 10 µM; AID 878; actives 0.03% (n = 200,000);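 active means activation of at least 50% relative to the plate's high and low controls in the primary single-dose screen; inactive means activation below 50%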;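 further: compound incubated with DTT at 0.8 mM final as the reducing agent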
ROMK mod = human ROMK K+ channel modulation, primary screen; Tet-inducible ROMK, thallium flux fluorescence; actives lie on both sides; P48048; actives 2% (n = 130,000); B-score at 10 µM;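 active means signal ratio slope over the read window, or its plate-corrected B-score, at least 3 SD from the plate mean, either direction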;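 further: B-score of the F/F0 ratio slope over 7 to 12 s after thallium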
Target sequence (P48048 whole entry, looked up): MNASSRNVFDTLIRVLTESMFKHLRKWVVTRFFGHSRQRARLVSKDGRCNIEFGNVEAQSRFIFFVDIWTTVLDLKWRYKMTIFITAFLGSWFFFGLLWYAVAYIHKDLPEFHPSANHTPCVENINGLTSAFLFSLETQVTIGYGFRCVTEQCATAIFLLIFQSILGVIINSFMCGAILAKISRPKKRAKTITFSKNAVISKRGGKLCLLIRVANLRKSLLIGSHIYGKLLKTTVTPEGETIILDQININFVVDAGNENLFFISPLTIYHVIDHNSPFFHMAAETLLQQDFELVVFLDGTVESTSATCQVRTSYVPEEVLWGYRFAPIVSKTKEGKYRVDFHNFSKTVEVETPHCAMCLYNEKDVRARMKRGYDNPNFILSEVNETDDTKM
MDM2 E3 inh = inhibitors of human Mdm2 E3 ubiquitin ligase | cell-based MDM2 ubiquitination luciferase reporter, 2 h; 0 = plate control, 100 = twice control, blank-subtracted | signal enhancement, % at 5 µM | actives 0.11% (n = 210,000) | AID 1230;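 active means signal enhancement of 30% or more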;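 further: luminescence tracks abundance of the self-degrading MDM2-luciferase fusion protein; higher signal means inhibition of MDM2 E3 ligase activity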
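Assay system: stable mammalian line carrying autodegrading MDM2–luciferase fusion reporter; amount: 2000 cells seeded into each well; buffer or medium: DMEM; benchmarks: plate control and blank wells; signal: luciferase luminescence; timing: 2 h compound exposure at 37 °C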
p97 inhibitor = inhibitors of human p97 ATPase | recombinant p97 ATPase, Kinase-Glo ATP luminescence, 3 h | inhibition, % at 8 µM | actives 0.42% (n = 220,000) | P55072 | AID 1481; in the data active means inhibition above about 15%;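 further: 0% = DMSO vehicle and 100% = wells lacking enzyme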
Cl transport mod = modulates chloride dependent transport by human KCC2; KCC2 cells, thallium flux FluoZin-2 fluorescence; Q9H2X9; actives 2.2% (n = 190,000); B-score of Tl+ flux slope (higher = more flux/activation; lower = inhibition) at 10 µM;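 active means thallium flux slope and its plate-corrected score both differing from the plate sample mean at a set confidence after two filtering rounds, in either direction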;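 further: slope of fluorescence scaled to starting intensity during 10 to 20 s after thallium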
ROMK hit retest = retested hit modulating human ROMK potassium channel | shares compounds with ROMK mod | ROMK thallium flux, fluorescence ratio; hits give low values | normalized thallium flux (F/F0 slope) at 10 µM | actives 54% (n = 3,000);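 active means Flux at 10 µM at least 3 SD below or above vehicle control mean in one or both replicates; inconclusive means no clear call, values can overlap the other calls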
Starred values were filed as active, the others as inactive; i = inactive; ? = inconclusive; . = not tested or not shown.

SMILES	PKD1 kinase inh	Redox H2O2 prof	ROMK mod	MDM2 E3 inh	p97 inhibitor	Cl transport mod	ROMK hit retest
CCN(C(=O)CSc1nnnn1-c1cc(C)ccc1OC)C1CCS(=O)(=O)C1 (stereo not given)	-8.6	-0.4	.	-11.1	1.7	0.0133	.
CC(=O)Nc1cccc(Oc2ncnc3scc(-c4ccccc4)c23)c1	-11.8	0.3	.	-17.0	-5.8	-0.566	0.0607*
CCC(=O)Nc1cccc(C(=O)/C=C/c2cccs2)c1	4.3	-0.4	-1.35	-1.4	-6.0	-1.96	0.0686*
Cc1ccc(C)c(SCC(=O)OCC(=O)Nc2ccc(S(=O)(=O)N3CCOCC3)cc2)c1	-1.2	0.7	.	-6.0	1.3	-0.455	.
CCOC(=O)c1oc2nc3c(cc2c1N)COC(C)(C)C3	4.1	0.1	3.54*	-17.9	5.0	0.306	0.0779
CCOC(=O)CSc1nc2c(sc(=S)n2-c2ccccc2OC)c(=O)n1Cc1ccco1	-5.5	2.2	.	-25.8	4.7	1.1	0.0486*
CCOC(=O)C1CCCN(c2ncnc3c2oc2ccccc23)C1 (stereo not given)	7.4	1.9	.	-21.3	-7.0	.	0.0544*
O=P(OC1CCCCC1)(OC1CCCCC1)C(Nc1ccccc1)c1cccnc1 (stereo not given)	.	.	.	-16.6	-0.8	-1	?
CCN(CC)CCn1c(=N)n(CC(O)COc2cccc(C)c2)c2ccccc21 (stereo not given)	0.4	-0.2	-2.46	-5.8	-4.8	0.757	.
CC(O)CCC(=O)NNC1=CC(=O)CC(C)(C)C1 (stereo not given)	-0.5	-0.7	-0.205	-4.2	0.8	-0.47	.
Cc1cccc(NC(=S)N/N=C/C(C)c2ccccc2)c1C (stereo not given)	-2.0	-0.3	.	-11.2	0.5	5.49	.
O=C(Cn1c(CO)nc2ccccc21)Nc1ccccc1Cl	-4.9	0.1	-2.5*	0.5	7.1	1.91	0.062*
O=C(NCc1cccnc1)/C(=C/c1ccc(-c2ccc(Cl)cc2)o1)S(=O)(=O)c1ccccc1	0.1	-1.2	.	-12.6	5.5	-0.619	0.0553*
CCN1CCc2nc3ccccc3c(C(=O)Nc3ccc(F)cc3)c2C1	.	.	-3.34*	-12.8	-0.7	-0.864	0.0743
CCN1CC=C2C(C1)C(c1ccc(Cl)s1)C(C#N)=C(N)C2(C#N)C#N (stereo not given)	-8.9	1.7	.	-12.6	6.4	i	0.0394*
COCc1cc(C)nc(OCC(=O)N/N=C/c2ccco2)c1C#N	-0.8	-0.2	-0.263	2.3	2.5	0.662	.
COc1ccc(C)cc1NC(=O)c1ccc([N+](=O)[O-])cc1[N+](=O)[O-]	-0.6	-0.2	0.548	-2.8	4.6	0.36	.
O=C(O)c1cc2c(s1)-c1ccccc1OC2	-1.3	-2.0	.	-4.5	5.2	0.222	?
CN1\C(=C/C=C/C=C/C=[N+](C)C)C(C)(C)c2ccccc21	-7.5	-0.6	-3.59*	-23.1	-0.9	.	0.0513*
CCOC(=O)Nc1sc2c(c1C(=O)OCC)CCC2	-5.0	0.3	-0.988	-10.8	-2.8	0.445	.
Cc1ccc(C(=O)COC(=O)c2ccc(Br)o2)cc1C	-5.7	-1.4	.	-15.7	-7.3	-0.902	.
Oc1ccc(Br)cc1C=Nc1ccc(Cl)cc1	-1.1	2.5	0.411	-5.9	4.9	-0.303	.
O=C(OCC(=O)c1c[nH]c2ccccc12)c1ccco1	10.7	1.8	.	-24.4	5.2	.	.
Cc1cccc(NC(=O)C(C)OC(=O)c2ccccc2NS(=O)(=O)c2cc(C)c(C)c([N+](=O)[O-])c2)c1 (stereo not given)	-9.2	0.6	-2.99*	-12.0	7.3	-0.853	0.0613*
COc1ccc(OCC(N)=O)cc1	1.8	-1.1	.	-6.7	6.0	.	0.0835
SMILES	PKD1 kinase inh	Redox H2O2 prof	ROMK mod	MDM2 E3 inh	p97 inhibitor	Cl transport mod	ROMK hit retest
CN(C)c1cccc(C(=O)N/C=C/n2cnc3cc(C(F)(F)F)ccc32)c1	-4.9	-0.9	1.06	6.8	-4.2	0.353	.
CC(C)CCNC(=O)C(c1ccncc1)N(Cc1cccs1)C(=O)Cn1nnc(-c2ccc(F)cc2)n1 (stereo not given)	-2.3	0.0	.	-4.5	-1.6	0.056	.
Cc1sc2nc(SCc3ccc(C(=O)O)cc3)n(Cc3ccco3)c(=O)c2c1C	.	.	.	-10.1	1.5	1.01	.
O=C(c1cccc(COc2cccc3ccccc23)c1)N1CCCC1	1.7	0.9	-3.48*	.	0.6	-0.551	0.0869
Cc1ccc(NC(=O)/C=C/c2ccco2)nc1	-11.5	-0.2	4.53*	-28.2	3.0	-0.394	0.09
CC(=O)c1sc(NS(=O)(=O)c2ccc(C)cc2)nc1C	-2.4	-0.9	0.0141	2.1	-4.7	0.22	.
Cc1nn(C)c(C(=O)Sc2cccc(Cl)c2)c1[N+](=O)[O-]	.	.	-2.94*	-9.5	-1.2	-0.195	0.0645*
Cc1ccc2cc(C#N)c(NCCNC(=S)NCCCN(C)C)nc2c1C	5.0	-1.0	-3.13*	-17.6	-0.4	-0.776	0.0572*
O=C(CSc1nnc(-c2ccc(S(=O)(=O)N3CCCC3)cc2)n1CC1CCCO1)NC1CC1 (stereo not given)	0.3	0.9	.	-2.7	6.4	0.333	0.0906
O=C(/C=C/c1ccccc1[N+](=O)[O-])c1ccccc1Br	2.4	-1.1	-6.07*	-0.1	0.2	-0.736	0.0485*
Cc1csc(NC(=O)CSc2nnc(-c3ccco3)n2C)n1	-2.0	1.0	.	-9.8	5.9	-1.36	.
Cc1cc2cc(CN(Cc3nnnn3C3CCCCC3)CC3CCCO3)c(=O)[nH]c2cc1C (stereo not given)	-3.5	0.8	-5.68*	-7.8	5.5	-1.29	?
CC1CCCN(C(=O)COC(=O)c2n[nH]c3ccccc23)C1 (stereo not given)	-4.9	-0.1	-0.566	-15.2	-4.9	.	.
Cc1cccc(OCCCCc2c(C)n[nH]c2C)c1	-2.7	-0.7	.	-3.3	-7.0	-1.46	.
O=C(Oc1coc(CSc2ncccn2)cc1=O)c1ccccc1[N+](=O)[O-]	-2.9	-0.4	0.0408	-5.3	1.1	0.0102	0.0879
Cc1cc(NC(=O)c2noc3c2CCc2ccccc2-3)n(-c2ccccc2)n1	-16.6	-0.5	.	-4.5	-3.0	0.127	0.0828
O=C(COC(=O)c1ccc(Cl)c(S(=O)(=O)N2CCCC2)c1)NCc1cccs1	6.0	-0.3	-0.137	-2.2	3.9	-2.44	.
COc1ccc2nc(-n3c(O)c(C4=c5ccccc5=NC4=O)[nH]c3=S)sc2c1	2.5	0.6	.	-8.2	-4.3	0.0102	.
Cc1onc(-c2ccccc2Cl)c1C(=O)Nc1ccccc1	-9.4	-0.3	.	-1.9	-5.4	0.427	.
CN(C)C(=O)c1sccc1Oc1ccc(F)cc1[N+](=O)[O-]	-1.1	-0.4	-0.441	2.5	9.9	.	0.0803
COc1ccc(C2=NOC(C(=O)NCc3cccs3)C2)cc1 (stereo not given)	1.9	0.1	3.82*	-4.7	4.0	0.0799	0.0836
